# Data: ChEMBL document CHEMBL4613213, “Anibamine and Its Analogues: Potent Antiplasmodial Agents from Aniba citrifolia” (J Nat Prod, 2020)
# Activity calls are given as the source filed them. The rule behind the calls is not given here.
# Columns and labels:
# [1] = system: Plasmodium falciparum; assay: Antiplasmodial activity against Plasmodium falciparum Dd2 assessed as reduction in parasite growth after 72 hrs by SYBR Green 1 staining based assay; assay type: functional, organism-based
# In short: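 Dd2 cultures started at ring stage, 1% hematocrit and 1% parasitemia. Grown 72 h at 37 °C in 5% CO2/5% O2/90% N2 across increasing drug concentrations. Viability read by SYBR Green I DNA quantitation in lysis buffer. IC50 from nonlinear regression; mean of three independent determinations, each in triplicate, ± SEM.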
# [2] = system: Plasmodium falciparum; assay: Antiplasmodial activity against Plasmodium falciparum Dd2 schizonts form infected in erythrocytes assessed as reduction in parasite growth at 0.5 uM after 6 hrs by Giemsa staining based light microscopic method; assay type: functional, organism-based
# In short: (§1)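 Compound added at schizont stage (40–42 post-invasion). Morphology assessed on Giemsa-stained thin blood smears at 6, 24 and 48 h of treatment and compared with untreated controls. Two or more independent experiments.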
# [3] = Hemolytic activity in human RBC; assay type: cell-based, Erythrocyte; conditions: human red blood cells (erythrocytes)
# [4] = system: Plasmodium falciparum; assay: Antiplasmodial activity against Plasmodium falciparum Dd2 schizonts form infected in erythrocytes assessed as reduction in reinvasion at 0.5 uM after 6 hrs by Giemsa staining based light microscopic method; assay type: functional, organism-based; in short: as §1
# [5] = system: Plasmodium falciparum; assay: Antiplasmodial activity against Plasmodium falciparum Dd2 schizonts form infected in erythrocytes assessed as morphological defects at 0.5 uM after 48 hrs by Giemsa staining based light microscopic method; assay type: functional, organism-based; in short: as §1
# [6] = system: Plasmodium falciparum; assay: Antiplasmodial activity against Plasmodium falciparum Dd2 schizonts form infected in erythrocytes assessed as reduction in ring stage formation at 0.5 uM after 6 hrs by Giemsa staining based light microscopic method; assay type: functional, organism-based; in short: as §1
# [7] = system: Plasmodium falciparum; assay: Antiplasmodial activity against Plasmodium falciparum Dd2 schizonts form infected in erythrocytes assessed as reduction in trophozoites formation at 0.5 uM after 48 hrs by Giemsa staining based light microscopic method; assay type: functional, organism-based; in short: as §1
# [8] = system: Plasmodium falciparum; assay: Antiplasmodial activity against Plasmodium falciparum Dd2 schizonts form infected in erythrocytes assessed as reduction in ring stage formation at 1 uM after 6 hrs by Giemsa staining based light microscopic method; assay type: functional, organism-based; in short: as §1
# [9] = system: Plasmodium falciparum; assay: Antiplasmodial activity against Plasmodium falciparum Dd2 schizonts form infected in erythrocytes assessed as reduction in trophozoites formation at 1 uM after 48 hrs by Giemsa staining based light microscopic method; assay type: functional, organism-based; in short: as §1
# [10] = system: Plasmodium falciparum; assay: Antiplasmodial activity against Plasmodium falciparum Dd2 schizonts form infected in erythrocytes assessed as reduction in parasite growth at 1 uM after 6 hrs by Giemsa staining based light microscopic method; assay type: functional, organism-based; in short: as §1
# [11] = system: Plasmodium falciparum; assay: Antiplasmodial activity against Plasmodium falciparum Dd2 schizonts form infected in erythrocytes assessed as morphological defects formation at 1 uM after 48 hrs by Giemsa staining based light microscopic method; assay type: functional, organism-based; in short: as §1
# [12] = system: Plasmodium falciparum; assay: Antiplasmodial activity against Plasmodium falciparum Dd2 schizonts form infected in erythrocytes assessed as reduction in reinvasion at 1 uM after 6 hrs by Giemsa staining based light microscopic method; assay type: functional, organism-based; in short: as §1
# [13] = system: A2780; assay: Cytotoxicity against human A2780 cells assessed as reduction in cell viability after 2 days by AlamarBlue assay; assay type: ADME, cell-based; conditions: A2780, 48 h
# [14] = system: Plasmodium falciparum; assay: Antiplasmodial activity against Plasmodium falciparum Dd2 ring stage form infected in erythrocytes assessed as reduction in parasite growth at 1 uM after 6 to 72 hrs by Giemsa staining based light microscopic method; assay type: functional, organism-based
# In short: (§2)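 Compound added at ring stage (2–4 h post-invasion). Development followed on Giemsa-stained thin blood smears after 6, 24, 48 and 72 h of treatment and compared with untreated controls. Two or more independent experiments.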
# [15] = system: Plasmodium falciparum; assay: Antiplasmodial activity against Plasmodium falciparum Dd2 ring stage form infected in erythrocytes assessed as reduction in reinvasion at 1 uM after 48 to 72 hrs by Giemsa staining based light microscopic method; assay type: functional, organism-based; in short: as §2
# [16] = system: Plasmodium falciparum; assay: Antiplasmodial activity against Plasmodium falciparum Dd2 schizonts form infected in erythrocytes assessed as reduction in parasite growth at 1.25 uM after 6 hrs by Giemsa staining based light microscopic method; assay type: functional, organism-based
# In short: (§3)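 Dd2 intraerythrocytic cultures were treated either at ring stage (2–4 h post-invasion) or at schizont stage (40–42 post-invasion). Development and morphology were followed by light microscopy of Giemsa-stained thin blood smears at 6, 24, 48 and 72 h of treatment and compared with untreated controls. Data come from two or more independent experiments.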
# [17] = system: Plasmodium falciparum; assay: Antiplasmodial activity against Plasmodium falciparum Dd2 schizonts form infected in erythrocytes assessed as reduction in reinvasion at 1.25 uM after 6 hrs by Giemsa staining based light microscopic method; assay type: functional, organism-based; in short: as §3
# [18] = system: Plasmodium falciparum; assay: Antiplasmodial activity against Plasmodium falciparum Dd2 schizonts form infected in erythrocytes assessed as reduction in ring stage formation at 1.25 uM after 6 hrs by Giemsa staining based light microscopic method; assay type: functional, organism-based; in short: as §3
# [19] = system: Plasmodium falciparum; assay: Antiplasmodial activity against Plasmodium falciparum Dd2 ring stage form infected in erythrocytes assessed as reduction in parasite growth at 0.5 uM after 6 to 72 hrs by Giemsa staining based light microscopic method; assay type: functional, organism-based; in short: as §2
# [20] = system: Plasmodium falciparum; assay: Antiplasmodial activity against Plasmodium falciparum Dd2 ring stage form infected in erythrocytes assessed as reduction in reinvasion at 0.5 uM after 48 to 72 hrs by Giemsa staining based light microscopic method; assay type: functional, organism-based; in short: as §2
# [21] = Cytotoxicity against mouse 3T3 cells by neutral red uptake assay; assay type: cell-based; conditions: NIH3T3 cells, read-out: TC50 (the source's name)
# [22] = Plasmodium falciparum, Dd2, 72 h, read-out: IC50
smiles,measurement,setting,value
CCCCCCCC/C=C\c1c(C)nc(CCCOC)c(/C=C\CCCCCCCC)c1C,IC50,[1]; [22],19.3 µM
CCCCCCCC/C=C/c1c(C)cc(CCCOC)nc1C,IC50,[1]; [22],6.7 µM
CCCCCCCC/C=C\c1c(C)c(/C=C\CCCCCCCC)c2[n+](c1C)CCCCC2,Activity,[2],inactive
same,IC50,[1]; [22],0.067 µM
same,HC50,[3],> 58 µM
same,Activity,[4],inactive
same,Activity,[5],Active
same,Activity,[6],inactive
same,Activity,[7],Active
CCCCCCCC/C=C/c1c(C)c(/C=C/CCCCCCCC)c2[n+](c1C)CCC2,Activity,[2],inactive
same,IC50,[1]; [22],0.096 µM
same,HC50,[3],> 58 µM
same,Activity,[4],inactive
same,Activity,[5],Active
same,Activity,[6],inactive
same,Activity,[7],Active
CCCCCCCCCCc1c(C)cc(CCCOC)nc1C,IC50,[1]; [22],5.3 µM
CCCCCCCCCCc1c(C)c(CCCCCCCCCC)c2[n+](c1C)CCCCC2,Activity,[8],inactive
same,IC50,[1]; [22],0.077 µM
same,Activity,[9],Active
same,Activity,[10],inactive
same,HC50,[3],> 58 µM
same,Activity,[11],Active
same,Activity,[12],inactive
C=CC[C@@]12C=C(OC)C(=O)[C@@H]([C@H](c3ccc4c(c3)OCO4)[C@H]1C)[C@H]2O,IC50,[1],Not Active
same,IC50,[13],10 to 50 µM
CCCCCCCC/C=C/c1c(C)c(/C=C/CCCCCCCC)c2[n+](c1C)CCCCC2,Activity,[2],inactive
same,IC50,[1]; [22],0.06 µM
same,HC50,[3],> 58 µM
same,Activity,[4],inactive
same,Activity,[5],Active
same,Activity,[6],inactive
same,Activity,[7],Active
C[C@@H]1CC[C@H]2[C@@H](C)C(=O)O[C@@H]3O[C@@]4(C)CC[C@@H]1[C@]32OO4 [ARTEMISININ],IC50,[1]; [22],0.0065 µM
COc1cc(C/C=C(\C)CCC=C(C)C)c(O)c(-c2cc3cc(OC)cc(C/C=C(\C)CCC=C(C)C)c3oc2=O)c1,IC50,[1]; [22],18.2 µM
CCCCCCCC/C=C\c1c(C)cc2[n+](c1C)CCC2,Activity,[8],inactive
same,IC50,[1]; [22],0.142 µM
same,Activity,[10],inactive
same,Activity,[12],inactive
same,Activity,[14],inactive
same,Activity,[15],inactive
CCCCCCCC/C=C\c1c(C)c(/C=C\CCCCCCCC)c2[n+](c1C)CCC2,Activity,[16],inactive
same,Activity,[2],inactive
same,Activity,[17],inactive
same,Activity,[4],inactive
same,Activity,[5],Active
same,Activity,[6],inactive
same,Activity,[7],Active
same,Activity,[18],inactive
CCCCCCCC/C=C/c1c(C)cc(C)[n+]2c1CCC2,Activity,[2],inactive
same,IC50,[1]; [22],0.058 µM
same,Activity,[19],inactive
same,Activity,[4],inactive
same,Activity,[6],inactive
same,Activity,[20],inactive
CCCCCCCC/C=C\c1c(C)c(/C=C\CCCCCCCC)c2[n+](c1C)CCC2 [AANIBAMINE],IC50,[1]; read-out: IC50,0.11 µM
same,HC50,[3],> 58 µM
CCCCCCCCCCc1c(C)cc(C)nc1CCCOC,IC50,[1]; [22],> 20 µM
CCCCCCCC/C=C/c1c(C)cc2[n+](c1C)CCC2,Activity,[2],inactive
same,IC50,[1]; [22],0.171 µM
same,Activity,[19],inactive
same,Activity,[4],inactive
same,Activity,[6],inactive
same,Activity,[20],inactive
C=CC[C@@]1(OC)C=C2C(=CC1=O)O[C@H](c1ccc3c(c1)OCO3)[C@H]2C,IC50,[1],Not Active
same,IC50,[13],10 to 50 µM
CCCCCCCC/C=C/c1c(C)cc(C)nc1C,IC50,[1]; [22],> 20 µM
CCCCCCCCCCc1c(C)nc(CCCOC)c(CCCCCCCCCC)c1C,IC50,[1]; [22],> 20 µM
CCCCCCCC/C=C\c1c(C)nc(CCCOC)c(/C=C/CCCCCCCC)c1C,IC50,[1]; [22],> 20 µM
CCCCCCCC/C=C\c1c(C)c(/C=C\CCCCCCCC)c2[n+](c1C)CCC2 [ANIBAMINE],IC50,[1]; [22],0.17 µM
same,CC50,[21],> 22 µM
same,IC50,[13],0.223 µM
CCCCCCCCCCc1c(C)cc(C)nc1C,IC50,[1]; [22],> 20 µM
C=CC[C@@]12C=C(OC)C(=O)C=C1O[C@H](c1ccc3c(c1)OCO3)[C@H]2C,IC50,[1]; [22],> 30 µM
same,IC50,[13],10 to 50 µM
CCCCCCCC/C=C\c1c(CCCOC)nc(C)c(/C=C/CCCCCCCC)c1C,IC50,[1]; [22],> 20 µM
CCCCCCCC/C=C/c1c(C)cc(C)nc1CCCOC,IC50,[1]; [22],> 20 µM
CCCCCCCC/C=C\c1c(C)cc(C)nc1C,IC50,[1]; [22],> 20 µM
C=CC[C@@]12C=C(OC)C(=O)[C@@H]([C@@H](c3ccc4c(c3)OCO4)[C@@H]1C)[C@@H]2O,IC50,[1]; [22],> 100 µM
same,IC50,[13],10 to 50 µM
CCCCCCCC/C=C/c1c(C)c(/C=C/CCCCCCCC)c2[n+](c1C)CCCC2,Activity,[8],inactive
same,IC50,[1]; [22],0.061 µM
same,Activity,[9],Active
same,Activity,[10],inactive
same,HC50,[3],> 58 µM
same,Activity,[11],Active
same,Activity,[12],inactive
CCCCCCCC/C=C/c1c(C)nc(C)c(/C=C/CCCCCCCC)c1C,IC50,[1]; [22],> 20 µM
C.C=CC[C@]1(C(=O)OC)CC(=O)C[C@H](c2ccc3c(c2)OCO3)[C@H]1C,IC50,[1]; [22],> 100 µM
same,IC50,[13],> 10 µM
C=CCc1c(O)c(OC)cc2c1O[C@H](c1ccc3c(c1)OCO3)[C@H]2C,IC50,[1]; [22],30 µM
same,IC50,[13],10 to 35 µM
CCCCCCCC/C=C/c1c(C)c(CCCCCCCCCC)c2[n+](c1C)CCC2,IC50,[1]; [22],0.244 µM
same,IC50,[13],0.241 µM
CCCCCCCC/C=C\c1c(C)cc(C)nc1CCCOC,IC50,[1]; [22],8.8 µM
CCCCCCCC/C=C\c1c(C)cc(CCCOC)nc1C,IC50,[1]; [22],6.3 µM
CCCCCCCC/C=C/c1c(C)nc(CCCOC)c(/C=C/CCCCCCCC)c1C,IC50,[1]; [22],> 20 µM
CCCCCCCC/C=C\c1c(C)nc(C)c(/C=C\CCCCCCCC)c1C,IC50,[1]; [22],> 20 µM
CCCCCCCCCCc1c(C)cc(C)[n+]2c1CCC2,Activity,[2],inactive
same,IC50,[1]; [22],0.06 µM
same,Activity,[19],inactive
same,Activity,[4],inactive
same,Activity,[6],inactive
same,Activity,[20],inactive
CCCCCCCC/C=C\c1c(C)nc(C)c(/C=C/CCCCCCCC)c1C,IC50,[1]; [22],20 µM
CCCCCCCCCCc1c(C)c(CCCCCCCCCC)c2[n+](c1C)CCCC2,Activity,[2],inactive
same,IC50,[1]; [22],0.058 µM
same,HC50,[3],> 58 µM
same,Activity,[4],inactive
same,Activity,[5],Active
same,Activity,[6],inactive
same,Activity,[7],Active
CCCCCCCCCCc1c(C)nc(C)c(CCCCCCCCCC)c1C,IC50,[1]; [22],> 20 µM
C=CCOc1cc2c(cc1OC)[C@H](C)[C@@H](c1ccc3c(c1)OCO3)O2,IC50,[1]; [22],30 µM
same,IC50,[13],10 to 50 µM
